In ChEMBL document CHEMBL5724801, “EUbOPEN Chemogenomics Library - Multiplex” (2024):
“And” between values parts separate entries of the source, which are not always exact repeats. Equal entries are not always repeated.

Test system: U2OS
Test: Multiplex assay against U2OS
Format: toxicity, cell-based
Details: human
In short: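 Live cells were stained at seeding with Hoechst33342, BioTracker Green Microtubule Cytoskeleton Dye, MitoTracker Red and Annexin V Alexa Fluor 680. Following compound addition, they were imaged on a CQ1 microscope at 37°C and 5% CO2 and gated by CellPathfinder machine learning into Hoechst high-intensity objects or normal cells, with normal cells split into healthy, pyknosed or fragmented nuclei and pyknosed cells into mitotic or apoptotic. Tubulin, mitochondrial-mass and membrane-permeability phenotypes are per cents of healthy-nucleus cells.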

[1] = 12 h, 1 µM, compound concentration 1 uM
[2] = 12 h, 10 µM, compound concentration 10 uM
[3] = 24 h, 1 µM, compound concentration 1 uM
[4] = 24 h, 10 µM, compound concentration 10 uM
[5] = 48 h, 1 µM, compound concentration 1 uM
[6] = 48 h, 10 µM, compound concentration 10 uM

CC(/C=C1\SC(=S)N(CCCC(=O)Nc2ccc(C(=O)O)c(O)c2)C1=O)=C\c1ccccc1
Population Apoptotic (%) [1]: 94% and 100% | Population Fragmented Nuclei (%) [1]: 26% and 12% | Population Healthy Nuclei (%) [1]: 64% and 80% | Population Hoechst High Intensity Objects (%) [1]: 3% and 4% | Population Membrane Permeable-Phenotype (%) [1]: 4% and 3% | Population Mitochondria Different-Phenotype (%) [1]: 1% and 2% | Population Mitotic Cells (%) [1]: 5% and 0% | Population Normal (%) [1]: 96% and 95% | Population Pyknosed Nuclei (%) [1]: 8% and 7% | Population Tubulin-Different-Phenotype (%) [1]: 3% and 0% | Total Cell Count [1]: 205 and 133 | Population Apoptotic (%) [2]: 91% and 72% | Population Fragmented Nuclei (%) [2]: 28% and 16% | Population Healthy Nuclei (%) [2]: 61% and 72% | Population Hoechst High Intensity Objects (%) [2]: 3% and 0% | Population Membrane Permeable-Phenotype (%) [2]: 12% and 4% | Population Mitochondria Different-Phenotype (%) [2]: 2% and 1% | Population Normal (%) [2]: 96% and 100% | Population Pyknosed Nuclei (%) [2]: 9% and 10% | Population Tubulin-Different-Phenotype (%) [2]: 4% and 5% | Total Cell Count [2]: 241 and 101 | Population Apoptotic (%) [3]: 83% and 94% | Population Fragmented Nuclei (%) [3]: 25% and 9% | Population Healthy Nuclei (%) [3]: 64% and 79% | Population Hoechst High Intensity Objects (%) [3]: 3% and 1% | Population Membrane Permeable-Phenotype (%) [3]: 4% and 10% | Population Mitochondria Different-Phenotype (%) [3]: 1% | Population Normal (%) [3]: 96% and 98% | Population Pyknosed Nuclei (%) [3]: 10% | Population Tubulin-Different-Phenotype (%) [3]: 1% | Total Cell Count [3]: 247 and 177 | Population Apoptotic (%) [4]: 88% and 53% | Population Fragmented Nuclei (%) [4]: 26% and 16% | Population Healthy Nuclei (%) [4]: 64% and 72% | Population Hoechst High Intensity Objects (%) [4]: 2% and 0% | Population Membrane Permeable-Phenotype (%) [4]: 7% | Population Mitochondria Different-Phenotype (%) [4]: 3% and 6% | Population Normal (%) [4]: 97% and 100% | Population Pyknosed Nuclei (%) [4]: 8% and 11% | Population Tubulin-Different-Phenotype (%) [4]: 3% and 6% | Total Cell Count [4]: 298 and 111 | Population Apoptotic (%) [5]: 93% and 78% | Population Fragmented Nuclei (%) [5]: 16% and 11% | Population Healthy Nuclei (%) [5]: 74% and 79% | Population Hoechst High Intensity Objects (%) [5]: 2% and 3% | Population Membrane Permeable-Phenotype (%) [5]: 5% and 4% | Population Mitochondria Different-Phenotype (%) [5]: 1% and 3% | Population Normal (%) [5]: 97% and 96% | Population Pyknosed Nuclei (%) [5]: 8% and 9% | Population Tubulin-Different-Phenotype (%) [5]: 1% and 2% | Total Cell Count [5]: 368 and 253 | Population Apoptotic (%) [6]: 97% and 82% | Population Fragmented Nuclei (%) [6]: 19% and 16% | Population Healthy Nuclei (%) [6]: 68% and 73% | Population Hoechst High Intensity Objects (%) [6]: 2% and 1% | Population Membrane Permeable-Phenotype (%) [6]: 6% and 4% | Population Mitochondria Different-Phenotype (%) [6]: 2% and 1% | Population Normal (%) [6]: 97% and 98% | Population Pyknosed Nuclei (%) [6]: 12% and 10% | Population Tubulin-Different-Phenotype (%) [6]: 4% and 0% | Total Cell Count [6]: 396 and 170

Cc1c(CC(=O)O)c2cccnc2n1Cc1ccc(S(C)(=O)=O)cc1C(F)(F)F [FEVIPIPRANT]
Population Apoptotic (%) [1]: 80% and 50% | Population Fragmented Nuclei (%) [1]: 25% and 22% | Population Healthy Nuclei (%) [1]: 64% and 72% | Population Hoechst High Intensity Objects (%) [1]: 1% | Population Membrane Permeable-Phenotype (%) [1]: 2% and 8% | Population Mitochondria Different-Phenotype (%) [1]: 2% and 1% | Population Mitotic Cells (%) [1]: 19% and 50% | Population Normal (%) [1]: 98% | Population Pyknosed Nuclei (%) [1]: 9% and 5% | Population Tubulin-Different-Phenotype (%) [1]: 0% and 9% | Total Cell Count [1]: 224 and 118 | Population Apoptotic (%) [2]: 90% and 100% | Population Fragmented Nuclei (%) [2]: 27% and 22% | Population Healthy Nuclei (%) [2]: 65% and 73% | Population Hoechst High Intensity Objects (%) [2]: 2% and 0% | Population Membrane Permeable-Phenotype (%) [2]: 3% and 8% | Population Mitochondria Different-Phenotype (%) [2]: 0% and 3% | Population Mitotic Cells (%) [2]: 9% and 0% | Population Normal (%) [2]: 97% and 99% | Population Pyknosed Nuclei (%) [2]: 7% and 3% | Population Tubulin-Different-Phenotype (%) [2]: 1% and 4% | Total Cell Count [2]: 287 and 116 | Population Apoptotic (%) [3]: 80% and 66% | Population Fragmented Nuclei (%) [3]: 20% and 17% | Population Healthy Nuclei (%) [3]: 71% and 74% | Population Hoechst High Intensity Objects (%) [3]: 2% and 0% | Population Membrane Permeable-Phenotype (%) [3]: 1% and 9% | Population Mitochondria Different-Phenotype (%) [3]: 3% and 0% | Population Mitotic Cells (%) [3]: 20% and 33% | Population Normal (%) [3]: 97% and 100% | Population Pyknosed Nuclei (%) [3]: 8% | Population Tubulin-Different-Phenotype (%) [3]: 1% and 10% | Total Cell Count [3]: 256 and 145 | Population Apoptotic (%) [4]: 96% and 100% | Population Fragmented Nuclei (%) [4]: 20% and 12% | Population Healthy Nuclei (%) [4]: 70% and 78% | Population Hoechst High Intensity Objects (%) [4]: 0% and 1% | Population Membrane Permeable-Phenotype (%) [4]: 5% and 8% | Population Mitochondria Different-Phenotype (%) [4]: 3% and 2% | Population Mitotic Cells (%) [4]: 3% and 0% | Population Normal (%) [4]: 99% and 98% | Population Pyknosed Nuclei (%) [4]: 8% | Population Tubulin-Different-Phenotype (%) [4]: 3% | Total Cell Count [4]: 326 and 119 | Population Apoptotic (%) [5]: 65% and 90% | Population Fragmented Nuclei (%) [5]: 18% and 20% | Population Healthy Nuclei (%) [5]: 71% and 67% | Population Hoechst High Intensity Objects (%) [5]: 2% | Population Membrane Permeable-Phenotype (%) [5]: 4% and 8% | Population Mitochondria Different-Phenotype (%) [5]: 3% and 5% | Population Normal (%) [5]: 97% | Population Pyknosed Nuclei (%) [5]: 10% and 12% | Population Tubulin-Different-Phenotype (%) [5]: 2% and 9% | Total Cell Count [5]: 379 and 187 | Population Apoptotic (%) [6]: 91% and 100% | Population Fragmented Nuclei (%) [6]: 17% and 15% | Population Healthy Nuclei (%) [6]: 73% and 76% | Population Hoechst High Intensity Objects (%) [6]: 1% and 3% | Population Membrane Permeable-Phenotype (%) [6]: 4% and 5% | Population Mitochondria Different-Phenotype (%) [6]: 3% and 1% | Population Mitotic Cells (%) [6]: 8% and 0% | Population Normal (%) [6]: 98% and 96% | Population Pyknosed Nuclei (%) [6]: 8% | Population Tubulin-Different-Phenotype (%) [6]: 3% | Total Cell Count [6]: 408 and 158
